Sampled rows, rich in hits. Any-hit rate of the full collection: about 3%.
NPY-Y2 antag: antagonists of human neuropeptide Y receptor Y2; P49146; NPY-Y2 expressing cells, antagonist mode; inhibition, % at 2.7 µM; 0.99% of 140,000 active; AID 793; in the data active = inhibition above about 17%
Hsp70 activator: Hsp70 transcriptional activation, primary screen | HeLa Hsp70 promoter luciferase reporter, luminescence; scaled: vehicle 0, proteasome-inhibitor control 100% | activation, % at 10 µM | 0.04% of 200,000 active | AID 1203;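 active = activation above the mean across all tested compounds plus 3 SD, cutoff set per campaign, cut at about 5.5% in these data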
NPY-Y1 antag: NPY-Y1 (human) receptor antagonism. P25929. HEK293-CNG Y1 cells, membrane potential fluorescence; NPY at EC95, then isoproterenol. inhibition, % at 3.6 µM. 1% of 200,000 active;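 active = inhibition above the campaign mean inhibition of all tested compounds plus 3 SD, cut at about 20% in these data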
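Material: HEK293 cells co-expressing NPY Y1 receptor and cyclic-nucleotide gated channel. Timing: compound incubation 1 h at room temperature, readout 45 min post-stimulation. Signal: fluorescence, membrane potential probe.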
Wee1 stabilizer: inhibitors of human Wee1 degradation; HeLa Luc-Wee1K328M stability, luciferase luminescence; 100% = proteasome inhibitor MG132 effect; reporter increase, % at 5 µM; 1.2% of 220,000 active; AID 1321;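 active = activation above the mean of all tested compounds plus 3 SD, set per screening run, cut at about 8.8% in these data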;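 also: cells exposed to compound for 20 h before luminescence read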
Target sequence (P30291 whole entry K328M): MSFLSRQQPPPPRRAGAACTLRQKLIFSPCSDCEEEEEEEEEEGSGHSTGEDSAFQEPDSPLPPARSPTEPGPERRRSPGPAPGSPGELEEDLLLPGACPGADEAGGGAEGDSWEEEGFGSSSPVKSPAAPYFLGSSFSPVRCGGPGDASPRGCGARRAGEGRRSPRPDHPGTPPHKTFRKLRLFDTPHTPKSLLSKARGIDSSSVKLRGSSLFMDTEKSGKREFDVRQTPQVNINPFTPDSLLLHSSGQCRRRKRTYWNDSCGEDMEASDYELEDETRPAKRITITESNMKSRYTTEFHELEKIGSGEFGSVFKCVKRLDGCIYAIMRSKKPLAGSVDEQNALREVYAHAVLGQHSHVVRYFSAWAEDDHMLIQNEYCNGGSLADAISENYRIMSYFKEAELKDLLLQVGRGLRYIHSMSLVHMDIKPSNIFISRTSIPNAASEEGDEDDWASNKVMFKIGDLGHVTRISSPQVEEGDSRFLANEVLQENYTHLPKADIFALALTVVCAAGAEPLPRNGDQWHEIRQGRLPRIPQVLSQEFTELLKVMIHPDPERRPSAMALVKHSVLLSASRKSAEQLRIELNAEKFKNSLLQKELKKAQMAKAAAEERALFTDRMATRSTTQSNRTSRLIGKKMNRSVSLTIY
NPY2 pot ag: potentiates or activates human NPY-Y2 receptor. activation, % at 3.6 µM. cells expressing NPY-Y2, potentiator/agonist read-out. 0.45% of 220,000 active; in the data active = activation above about 27%;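 also: cells stimulated with NPY near EC25 plus isoproterenol at EC100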
NPY1 pot ag: human NPY-Y1 potentiation or agonism, primary screen. P25929. NPY-Y1 expressing cells, potentiator/agonist activation. activation, % at 3.6 µM. 0.37% of 220,000 active. AID 1304; in the data active = activation above about 33%, passing the limit was not always enough;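 also: cells stimulated with NPY at EC10 then isoproterenol at EC100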
Wee1 stab conf: human Wee1 degradation inhibition, confirmation; HeLa Luc-Wee1K328M degradation, luminescence; vehicle 0%, proteasome-blocked wells 100%; AID 1410; 4% of 1,100 active; shares compounds with Wee1 stabilizer; activation, % at 5 µM; in the data active = activation above about 8.9%
Numbers stand for hits; – = inactive; · = no result shown.

SMILES	NPY-Y2 antag	Hsp70 activator	NPY-Y1 antag	Wee1 stabilizer	NPY2 pot ag	NPY1 pot ag	Wee1 stab conf
CCOC(=O)C1=c2/c(=C/c3ccncc3)c(N)c(C(=O)OC)n2C(=O)C(c2ccncc2)S1 (stereo not given)	·	–	–	19.1	–	–	–
O=C(Cn1nc(-c2ccccc2Cl)ccc1=O)Nc1ccccc1-c1ccccc1	·	–	–	25	–	–	–
Cc1cccc(N(CC(=O)NC(C)(C)C)C(=O)CS(=O)CC(=O)Nc2ccc(F)cc2)c1 (stereo not given)	·	–	–	–	–	–	·
Cc1cc(C)nc(NC(=O)c2ccc(Cl)cc2)n1	·	–	–	17.2	–	–	–
Cc1c(NC(=S)NC(C)(C)C)c(=O)n(-c2ccccc2)n1C	·	–	–	14	–	–	–
Cc1ccnc(NC(=O)CN2C(=O)c3ccccc3C2=O)c1	·	–	–	–	–	–	·
COc1ccc(OCc2nc(-c3ccc(F)c(F)c3)cs2)cc1	·	·	·	–	–	–	·
COc1ccc(C(=O)N=c2sc3c(C)ccc(OC)c3n2C)cc1OC	·	·	·	12	–	–	–
Cc1ccc(Nc2n[nH]c(C)c2[N+](=O)[O-])cc1	–	–	–	–	–	–	·
CCOC(=O)c1sc2nc(C)cc(-c3ccccc3)c2c1N	–	–	–	–	–	–	·
O=C(CCCOc1ccc(Cl)cc1Cl)Nc1ccc(O)cc1C(=O)O	·	·	·	–	–	–	·
O=C(/C=C/c1cccs1)NC(=S)NNC(=O)Cc1cccs1	–	–	–	–	–	–	·
CNC(=O)C(=O)NCCc1ccc(Cl)cc1	–	–	–	20.4	–	–	–
O=[N+]([O-])c1cc(Cl)ccc1Sc1cccc2cccnc12	–	–	–	–	–	–	·
O=C(CSc1ccc(F)cc1)NC1CCCCC1	·	–	–	12	–	–	–
COc1ccc(C(=O)NC(=S)NC2CCSC2=O)cc1 (stereo not given)	–	–	–	–	–	–	·
CCN(CCCNC(=O)C1CCCN(S(=O)(=O)c2cnc[nH]2)C1)c1ccccc1 (stereo not given)	–	–	–	–	–	–	·
CC(=O)Nc1ccc2nc(-c3cccs3)[nH]c2c1	–	–	–	15.6	–	–	–
CC(=O)Nc1ccc(N2CCCC2)cc1	–	–	–	–	–	–	·
C=CCn1c(Cc2csc(N)n2)nnc1SCc1ccc(C(=O)OC)cc1	–	–	–	–	–	–	·
O=C(CCc1nc(-c2cccs2)no1)NCc1ccc(F)cc1Cl	–	–	–	–	–	–	·
Cn1c(SCc2ccccc2Cl)nc(C(F)(F)F)cc1=O	–	–	–	–	–	–	·
CNC(=O)c1ccc(NC(=O)/C=C/c2cccc(F)c2)cc1	·	–	–	–	–	–	·
CN1CCN(S(=O)(=O)c2cccc(C(=O)N(c3ccccn3)C3CCCCC3)c2)CC1	–	–	–	–	–	–	·
COc1ccc(NC(=O)/C=C2\SC(=O)NC2=O)cc1	·	–	–	15.2	–	–	–
SMILES	NPY-Y2 antag	Hsp70 activator	NPY-Y1 antag	Wee1 stabilizer	NPY2 pot ag	NPY1 pot ag	Wee1 stab conf
O=C1CN(C(=O)COc2ccccc2)CCN1	–	–	–	–	–	–	·
O=c1[nH]cnc2sc3c(c12)CCC3	·	·	·	–	–	–	·
COc1cc(O)c(C(C)=O)cc1OC	–	–	–	11	–	–	–
CCc1nnc2cccc(Cl)n12	·	–	–	–	–	–	·
COc1ccc2c(COC(=O)CC3Sc4ccccc4NC3=O)cc(=O)oc2c1 (stereo not given)	–	–	–	11.4	–	–	–
O=C(O)C1CC=CCC1C(=O)Nc1ccc2c(c1)OCCO2 (stereo not given)	–	–	–	–	–	–	·
Cc1nc2ccccc2nc1OCc1ccccc1	–	–	–	–	–	–	·
Cn1c(SCC(=O)N2c3ccccc3Sc3ccccc32)nc2ccccc21	–	–	–	–	–	–	·
COc1ccc(N2CCN(C(c3ccc4ncccc4c3)c3nnnn3C(C)(C)C)CC2)cc1 (stereo not given)	·	–	–	11	–	–	–
CCSc1nnc(-c2cc(Br)ccc2NC(C)=O)c(=O)[nH]1	·	·	·	–	–	–	·
Cc1cc(C(=O)CSc2nc3ccccc3o2)c(C)n1CC1CCCO1 (stereo not given)	–	–	–	11	–	–	–
CC(C)Oc1ccc2c(=O)c(-c3ccccc3)coc2c1	–	–	–	–	–	–	·
O=C(/C=C/c1ccc(Cl)c(Cl)c1)N1CCc2ccccc21	–	–	–	19.1	–	–	–
C/C(Cc1ccccc1)=N/NC(=O)CNC(=O)C(c1ccccc1)c1ccccc1	·	·	·	11	–	–	–
C/C(CC(=O)Nc1cccc(Cl)c1C)=N\NC(=O)Cc1csc(N)n1	·	–	–	–	–	–	·
Cc1ccc(S(=O)(=O)N2CCOCC2)cc1C(=O)N(C)CCOc1ccc(Cl)cc1	·	·	·	11.7	–	–	–
CCn1c(CSc2nc(C)cc(C)n2)nnc1SCC(=O)N1CCCc2ccccc21	–	–	–	14	–	–	–
Clc1cccc(-c2cc3nc4c(c(N5CCNCC5)n3n2)CCCC4)c1	–	–	–	12.2	–	–	–
Cc1nnc(NC(=O)c2ccc3ccccc3n2)s1	·	–	–	14.1	–	–	–
CC(=O)Nc1ccc2nc(NC(=O)c3cccs3)sc2c1	·	·	·	11.2	–	–	–
O=[N+]([O-])c1ccc(Sc2cccc3cccnc23)c([N+](=O)[O-])c1	–	–	–	15.9	–	–	–
COc1ccc(N(CC(=O)Nc2c(C)n(C)n(-c3ccccc3)c2=O)S(=O)(=O)c2ccc(F)cc2)cc1	–	–	–	13	–	–	–
COc1ccc(NC(=O)c2nn(C34CC5CC(CC(C5)C3)C4)cc2[N+](=O)[O-])cc1	–	–	–	11	–	–	–
CCCCN(CCCC)C(=S)NC(=O)c1ccccc1Cl	–	–	–	–	–	–	·
CCn1c(C(C)NC(=O)c2cccc(C)c2)n[nH]c1=S (stereo not given)	·	–	–	–	–	–	·
O=C(Nc1cccc(Br)c1)c1ccc(OC2CSC2)cc1	·	–	–	14.3	–	–	–
Cc1ccc2nc(C3CCN(CC(=O)Nc4ccc5c(c4)OCCO5)CC3)[nH]c2c1	–	–	–	12	–	–	–
CC(C)n1nc(C(=O)Oc2cccc(Cl)c2Cl)c2ccccc2c1=O	–	–	–	–	–	–	·
Nc1cccc(C2=Nc3cccc4cccc(c34)N2)c1	–	–	–	12	–	–	–
